Measured values as given in ChEMBL document CHEMBL1125458, “3-O-alkylascorbic acids as free radical quenchers. 3. Protective effect on coronary occlusion-reperfusion induced arrhythmias in anesthetized rats” (1992).

Legend:
Rattus norvegicus [1] = assay: Effect (10 mg/kg, iv) on coronary reperfusion-induced arrhythmias was assessed in anesthetized rats.(Intervals of ventricular tachycardia (VT)+ventricular fibrillation (VF) within 600 s.; assay type: functional, Cardiac ventricle
Rattus norvegicus [2] = species on record: Rattus norvegicus; assay: Inhibition of lipid peroxidation in rat liver microsomes.; assay type: functional; set-up: concentration or dose not given beside the values; details: dose or concentration not given here
Summary of the method: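 Wistar rat liver microsomes (2.0 mg protein) in 83.5 mM KCl, 37.2 mM Tris-HCl pH 7.4 with 1 mM ADP, 10 µM FeCl3, 0.02 mM NADPH; compound added in DMF, tested at 10^-5 M. 37 °C, 20 min. Malondialdehyde measured by thiobarbituric acid method, A532; % inhibition, mean ± SD, n = 3–6.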

Rattus norvegicus [3] = assay: Effect (30 mg/kg, iv) on coronary reperfusion-induced arrhythmias was assessed in anesthetized rats.(Intervals of ventricular tachycardia (VT)+ventricular fibrillation (VF) within 600 s.; assay type: functional, Cardiac ventricle
Rattus norvegicus [4] = species on record: Rattus norvegicus; assay: Inhibitory effect on production of active oxygen species by rat peritoneal exudate macrophages; assay type: functional; set-up: concentration or dose not given beside the values
Summary of the method: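 Peritoneal exudate macrophages harvested 3 days after ip liquid paraffin (male Wistar rats), >90% viable. Assay: 125 mM sodium phosphate pH 6.5, 0.08 mM EDTA, 1.2 U LDH, 0.32 mM NADH, (2–3) × 10^6 cells, compound in DMF, 1 × 10^-4 M. Started with NADH.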

Rattus norvegicus [5] = assay: Effect (1 mg/kg, iv) on coronary reperfusion-induced arrhythmias was assessed in anesthetized rats.(Intervals of ventricular tachycardia (VT)+ventricular fibrillation (VF) within 600 s; assay type: functional, Cardiac ventricle
Rattus norvegicus [6] = assay: Antiarrhythmic activity against anesthetized rats after intravenous administration; assay type: functional, Heart
Rattus norvegicus [7] = assay: Change in arterial blood pressure was measured at 1 mg/kg dose(iv) in anesthetized rats; assay type: functional, Artery
Summary of the method: (§1)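 Male Wistar rats, pentobarbital 60 mg/kg ip, supine. Compound suspended in saline with 1% olive oil and 1% Tween 80, injected via femoral vein. Femoral arterial pressure monitored 10 min after injection; change in mmHg, mean ± SE, n = 3–4.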

Rattus norvegicus [8] = assay: inhibitory activity was tested against anesthetized rats; assay type: functional
Rattus norvegicus [9] = assay: Change in arterial blood pressure was measured at 3 mg/kg dose(iv) in anesthetized rats; assay type: functional, Artery; summary of the method: as §1
Rattus norvegicus [10] = assay: Effect (30 mg/kg, po) on coronary reperfusion-induced arrhythmias was assessed in anesthetized rats.(Intervals of ventricular tachycardia (VT)+ventricular fibrillation (VF) within 600 s.; assay type: functional, Cardiac ventricle
Summary of the method: (§2)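 Male Wistar rats (350–450 g) dosed orally 1 h before occlusion, then anesthetized with pentobarbital (60 mg/kg ip) and ventilated. LAD ligated 5 min, reperfused 10 min; VT plus VF durations summed within 600 s. Mean ± SE, n = 5–10; line 2 value is the minimum effective dose.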

Rattus norvegicus [11] = assay: Change in heart rate was measured at 3 mg/kg dose(iv) in anesthetized rats; assay type: functional
Summary of the method: (§3)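 Anesthetized male Wistar rats (pentobarbital 60 mg/kg ip); compound in saline/1% olive oil/1% Tween 80 given by femoral vein. Lead II ECG recorded and heart rate read by beat-to-beat tachograph for 10 min after dosing; change in beats/min, mean ± SE, n = 3–4.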

Rattus norvegicus [12] = assay: Antiarrhythmic activity against anesthetized rats after peroral administration; assay type: functional, Heart; summary of the method: as §2
Rattus norvegicus [13] = assay: Change in heart rate was measured at 1 mg/kg dose(iv) in anesthetized rats; assay type: functional; summary of the method: as §3

SMILES | Arrhythmias times (Rattus norvegicus [1]) | inhibition (Rattus norvegicus [2]) | Arrhythmias times (Rattus norvegicus [3]) | Inhibition (Rattus norvegicus [4]) | further results
CCCCCCCCCCCCCCCC(=O)OCC(O)C1OC(=O)C(O)=C1OCC(C)=O (stereo unspecified) | 353 | 53% | – | – | –
CCCCCCCCCCCCCCC(=O)COC1=C(O)C(=O)OC1C(O)CO (stereo unspecified) | – | 65% | 445 | 36.8% | –
O=C1OC(C(O)CO)C(OCC(=O)c2ccccc2)=C1O (stereo unspecified) | – | 1% | 429 | – | –
CCCCCCCCCCC(=O)COC1=C(O)C(=O)OC1C(O)CO (stereo unspecified) | – | 88% | – | 11.1% | Arrhythmias times (Rattus norvegicus [5]): 205
CCCCCCCCC(=O)COC1=C(O)C(=O)OC1C(O)CO (stereo unspecified) | 433 | 64% | – | 4.9% | –
CCCCCCCCCCCCCCOC1=C(O)C(=O)OC1C(O)CO (stereo unspecified) | 352 | 78% | – | 40.7% | –
CCCCCCCCCCCCCCCCCCOC1=C(O)C(=O)OC1C(O)CO (stereo unspecified) | – | 45% | 447 | 53.3% | –
CCCCCCCCCCCC1OCC(C2OC(O)=C(O)C2=O)O1 (stereo unspecified) | – | 89% | – | – | Efficacy (Rattus norvegicus [6]): >1 mg/kg; Delta blood pressure (Rattus norvegicus [7]): -7 mmHg; Inhibition (Rattus norvegicus [8]): 19%; Delta blood pressure (Rattus norvegicus [9]): -30.3 mmHg; Arrhythmias times (Rattus norvegicus [5]): 186; Arrhythmias times (Rattus norvegicus [10]): 420.8; Delta heart rate (Rattus norvegicus [11]): -75 beats min-1; Efficacy (Rattus norvegicus [12]): 30 mg/kg; Delta heart rate (Rattus norvegicus [13]): -10.3 beats min-1
CCCCCCCCCCCCCCCCC(=O)COC1=C(O)C(=O)OC1C(O)CO (stereo unspecified) | 521 | 43% | – | – | –
